# Reference: PMC5823510 (Journal of the American Chemical Society, 2018)
# How the values were obtained:
# [1] = molecular target: NUDT16 (nucleoside diphosphate-linked moiety X-type motif 16) (Homo sapiens, UniProt Q96DE0); assay: Enzyme selectivity screen, NUDT16; type: biochemical; conditions: 20 μM
# [2] = molecular target: T1, SMUG1 (single-strand selective monofunctional uracil DNA glycosylase) (Homo sapiens, UniProt Q53HV7); assay: Enzyme selectivity screen, SMUG1; type: biochemical; conditions: 20 μM
# T1 sequence (Q53HV7 1-270): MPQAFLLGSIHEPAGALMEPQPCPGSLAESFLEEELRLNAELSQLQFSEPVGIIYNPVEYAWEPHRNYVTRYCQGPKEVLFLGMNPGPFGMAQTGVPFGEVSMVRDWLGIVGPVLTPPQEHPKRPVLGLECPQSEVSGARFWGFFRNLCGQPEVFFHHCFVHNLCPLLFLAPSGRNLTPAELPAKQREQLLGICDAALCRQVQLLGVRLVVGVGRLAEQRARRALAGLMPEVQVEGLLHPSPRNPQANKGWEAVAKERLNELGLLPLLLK
# [3] = molecular target: T2, hOGG1 (Homo sapiens, UniProt O15527); assay: OGG1 inhibitor assay with fluorogenic OGR1 probe; type: biochemical
# T2 sequence (O15527 whole entry): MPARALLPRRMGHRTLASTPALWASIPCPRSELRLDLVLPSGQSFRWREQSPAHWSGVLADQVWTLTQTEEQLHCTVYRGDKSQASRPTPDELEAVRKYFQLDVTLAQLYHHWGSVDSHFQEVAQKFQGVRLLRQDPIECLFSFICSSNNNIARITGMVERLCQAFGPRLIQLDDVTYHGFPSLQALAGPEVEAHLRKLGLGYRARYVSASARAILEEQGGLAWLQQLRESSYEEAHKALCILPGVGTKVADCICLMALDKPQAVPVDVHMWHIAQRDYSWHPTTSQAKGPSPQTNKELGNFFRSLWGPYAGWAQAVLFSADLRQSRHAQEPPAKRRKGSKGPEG
# [4] = tested on: HeLa cells; assay: Toxicity via MTT assay, HeLa; type: cell-based, human
# How it was run: (§1)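 HEK293T cells (1.6×10^4/well, pre-grown 30 h) or HeLa cells (1.2×10^4/well, pre-grown 16 h) were cultured in DMEM with 10% FBS. They were exposed 24 h at 37 °C to test compound at 10 nM–100 μM, with 5% DMSO at 100 μM and 1% DMSO otherwise; medium-only and DMSO-matched controls were included. MTT was added at 0.5 mg/mL final, followed by 20 h solubilisation and absorbance reading at 550 and 650 nm.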
# [5] = molecular target: T2, hOGG1; assay: Michaelis–Menten kinetics of hOGG1 with OGR1 probe; type: biochemical
# How it was run: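 Recombinant hOGG1 (100 nM) was preincubated 15 min at 37 °C in NEBuffer 4 (pH 7.9) with BSA, without or with test compound (200 nM or 2 μM). OGR1 fluorogenic substrate was added at 0.8–10 μM and fluorescence read at 460 nm (excitation 355 nm). Initial rates over 10 min gave Michaelis–Menten curves and Lineweaver–Burk plots, yielding Km and Vmax; kcat = Vmax/[enzyme].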
# [6] = molecular target: Recombinant His-tagged OGG1 (Homo sapiens, UniProt O15527); assay: Surface plasmon resonance; type: binding; conditions: Biacore 8K, 1:3 dilution series, highest concentration 4 μM
# Recombinant His-tagged OGG1, sequence (O15527 whole entry): as above
# [7] = tested on: Caco-2 (clone C2BBel); assay: CACO-2 permeability assay; type: in vitro ADME; conditions: for Papp avg: average; for Papp R1: replicate R1
# [8] = molecular target: OGG1 activity in MCF-7 cell lysates (Homo sapiens, UniProt O15527); assay: Inhibition of OGG1 activity in MCF-7 cell lysate; type: biochemical; conditions: MCF-7 lysate, 0.5 μM, measured at 20 h
# OGG1 activity in MCF-7 cell lysates, sequence (O15527 whole entry): as above
# [9] = molecular target: OGG1 activity in HeLa cell lysates (Homo sapiens, UniProt O15527); assay: Inhibition of OGG1 activity in HeLa cell lysate; type: biochemical; conditions: 0.5 μM, measured at 20 h
# OGG1 activity in HeLa cell lysates, sequence (O15527 whole entry): as above
# How it was run: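 Cells were grown 48 h to confluence in DMEM with 10% FBS. Cytoplasmic fractions came from hypotonic swelling and needle lysis; nucleoplasmic fractions from 0.42 M NaCl extraction. The two were mixed 2:1. Each reaction held 100 ng/µL total protein, 2 µM pOGR1 fluorogenic probe, 10 mM MgCl2 and test compound at 0.5 μM, and ran […] at 37 °C. Fluorescence was read at 460 nm (excitation 355 nm).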
# [10] = molecular target: OGG1 in HeLa cells (Homo sapiens, UniProt O15527); assay: Detection of 8-OG; type: cell-based; conditions: 0.5 μM, 24 h, LC/MS-MS
# OGG1 in HeLa cells, sequence (O15527 whole entry): as above
# How it was run: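 HeLa cells were seeded at 2×10^6 per 10 cm dish in DMEM with 10% FBS and grown 12 h. They were then exposed 24 h at 37 °C to test compound at 5 or 0.5 μM, with compound-containing medium renewed every 6 h. Controls were untreated cells and H2O2 (0.5 mM) plus CrCl3 (0.3 mM). DNA (5 µg) was digested to nucleosides, and 8-oxodG was quantified by LC-MS/MS with 15N-labelled internal standards and normalised to dG.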
# [11] = molecular target: T3, hABH3 (human AlkB Homolog 3) (Homo sapiens, UniProt Q96Q83); assay: Enzyme selectivity screen, hABH3; type: biochemical; conditions: 20 μM
# T3 sequence (Q96Q83 1-286): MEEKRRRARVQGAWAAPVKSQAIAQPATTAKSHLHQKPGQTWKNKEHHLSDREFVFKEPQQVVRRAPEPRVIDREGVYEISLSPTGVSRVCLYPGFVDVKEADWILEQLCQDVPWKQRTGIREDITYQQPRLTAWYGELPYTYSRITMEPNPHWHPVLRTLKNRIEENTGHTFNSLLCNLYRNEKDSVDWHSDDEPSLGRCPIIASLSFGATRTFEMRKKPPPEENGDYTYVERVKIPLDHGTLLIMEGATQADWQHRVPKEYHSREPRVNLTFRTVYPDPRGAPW
# [12] = tested on: HEK293T cells; assay: Toxicity via MTT assay, HEK293T; type: cell-based, human
# How it was run: as §1
# [13] = tested on: dUTPase (deoxyuridine 5′-triphosphate nucleotidohydrolase); assay: Enzyme selectivity screen, dUTPase; type: biochemical; conditions: 20 μM
# [14] = molecular target: MTH1 (human MutT Homolog 1) (Homo sapiens, UniProt P36639); assay: Enzyme selectivity screen, MTH1; type: biochemical; conditions: 20 μM
# [15] = molecular target: T4, hABH2 (human AlkB Homolog 2) (Homo sapiens, UniProt Q6NS38); assay: Enzyme selectivity screen, hABH2; type: biochemical; conditions: 20 μM
# T4 sequence (Q6NS38 1-261): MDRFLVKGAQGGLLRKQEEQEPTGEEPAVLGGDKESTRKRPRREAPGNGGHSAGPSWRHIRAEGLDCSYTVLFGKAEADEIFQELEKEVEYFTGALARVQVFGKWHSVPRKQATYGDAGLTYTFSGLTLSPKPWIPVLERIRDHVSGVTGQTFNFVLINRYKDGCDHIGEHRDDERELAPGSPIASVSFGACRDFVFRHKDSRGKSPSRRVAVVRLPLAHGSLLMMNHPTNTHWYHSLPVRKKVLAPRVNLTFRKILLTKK
# NUDT16 (nucleoside diphosphate-linked moiety X-type motif 16), sequence (Q96DE0 whole entry, species assumed): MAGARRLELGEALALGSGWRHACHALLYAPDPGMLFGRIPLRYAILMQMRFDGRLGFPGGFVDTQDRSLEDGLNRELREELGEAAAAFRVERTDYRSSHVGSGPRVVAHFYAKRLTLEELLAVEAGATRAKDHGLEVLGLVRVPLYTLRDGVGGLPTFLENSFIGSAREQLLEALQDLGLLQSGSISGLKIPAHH
structure (smiles),measurement,setting,value
NC(=O)c1cccc(-c2ccc(S(=O)(=O)Nc3ccc4c(c3)N(C(=O)C3CC3)CCC4)cc2)c1 [Compound 41],activity against NUDT16,[1],low or negligible
same,activity against SMUG1,[2],low or negligible
same,"Enzyme activity, % of control at 2 μM","[3]; 2 μM compound, initial rate (first 12 min)",4.8 % of control
same,IC50,"[3]; OGR1 assay, initial rates method",59 nM
same,"Enzyme activity, % of control at 200 μM (third column of Table 5)","[3]; head of Table 5 c4 prints 200 μM, initial rate (first 12 min)",39 ±2.5 % of control
same,toxicity at 10 μM,"[4]; HeLa (one of two human cell lines), 10 μM",no toxicity
same,cytotoxicity (MTT),"[4]; HeLa, 10 nM to 10 μM, 24 h",little or no cytotoxicity
same,apparent toxicity (MTT),"[4]; HeLa, 100 μM, 24 h",30–50%
same,mode of inhibition,"[5]; Lineweaver–Burk analysis, 200 nM and 2 μM",competitive inhibitor
same,kcat,[5]; with 200 nM 41,0.040 s⁻¹
same,kcat,[5]; with 2 μM 41,0.057 s⁻¹
same,Kd (1:1 kinetic and steady-state models),[6],consistent with IC50 of the biochemical assay
same,recovery,[7]; A-to-B,65%
same,Papp avg,[7]; A-to-B,12.5 ×10⁻⁶ cm/s
same,Papp R1,[7]; A-to-B,14.2 ×10⁻⁶ cm/s
same,recovery,[7]; B-to-A,79%
same,efflux ratio,[7]; B-to-A / A-to-B,6.2
same,Papp avg,[7]; B-to-A,77.4 ×10⁻⁶ cm/s
same,Papp R1,[7]; B-to-A,63.5 ×10⁻⁶ cm/s
same,inhibition of probe signal,[8],95%
same,inhibition of probe signal,[9],64%
same,increase of 8-oxodG levels in DNA relative to mock-treated controls,[10],25%
same,activity against hABH3,[11],low or negligible
same,toxicity at 10 μM,"[12]; HEK293T (one of two human cell lines), 10 μM",no toxicity
same,cytotoxicity (MTT),"[12]; HEK293T, 10 nM to 10 μM, 24 h",little or no cytotoxicity
same,apparent toxicity (MTT),"[12]; HEK293T, 100 μM, 24 h",30–50%
same,activity against dUTPase,[13],low or negligible
same,activity against MTH1,[14],low or negligible
same,activity against hABH2,[15],low or negligible
